Only a selection was taken, and hits are over-represented in it overall.
HUVEC inhibit: human endothelial cell proliferation inhibition; HUVEC proliferation, CellTiter-Glo luminescence, 72 h; hits give low values; 86,000 tested, 1.1% active; viability, % at 10 µM (by protocol);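 active = viability at or below 30%; inactive = viability above 30%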
H69AR growth 86K: blocks growth of human H69AR lung tumor cells. 85,000 tested, 6% active. AID 598. H69AR lung tumor viability, ATP luminescence, 72 h; hits give low values. viability, % at 10 µM;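 active = viability at or below 40%; inactive = viability above 40%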;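 note: multidrug resistant small cell line overexpressing MRP-1 efflux transporter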
HCT116 PTEN-null: suppresses growth of cells with PTEN deletion. HCT116 PTEN-null viability, CellTiter-Glo, 60 h; hits give low values. viability, % at 10 µM. 140,000 tested, 1.2% active;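 active = viability at or below a set limit, 4 SD under the median of all tested compounds, cut at about 3.7% in these data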;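 note: PTEN knockout HCT116 line with beta catenin targeted HCT116 as companion control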
Fibroblast inh: blocks proliferation of human lung fibroblasts; viability, % at 10 µM; AID 719; 85,000 tested, 1.1% active; LL 47 human lung fibroblast viability, ATP luminescence; hits give low values;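 active = viability at or below 50% in the single dose screen; inactive = viability above 50%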;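 note: compound exposure lasted 72 h before the ATP readout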
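test system = LL 47 human lung fibroblasts | amount = 1,150 fibroblasts seeded per well | medium = 15% FBS in IMEM | times = overnight cell rest, 72 h compound treatment at 37 °C | measured by = CellTiter-Glo luminescence measuring cellular ATP | read-out = viability percentage against median untreated-cell control | benchmarks = cell-only wells, no compound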
HCT116 bCat-KO: beta-catenin-lacking colon tumor cell growth suppression | viability, % at 10 µM | 140,000 tested, 1.5% active | AID 818 | HCT116 beta-catenin knockout viability, CellTiter-Glo, 60 h; hits give low values;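 active = viability at or under a set limit, the compound median less 4 SD, cut at about 6% in these data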
Each line names hits and unclear results; the compound was inactive in the other large screens.

COc1ccc(C(=O)c2ccc(N(C)C)cc2)c(OC)c1	none (no result: HUVEC inhibit, H69AR growth 86K, Fibroblast inh)
COc1cccc(Oc2cnc(N)nc2-c2ccc(OC)cc2O)c1	H69AR growth 86K 17
COCCOC(=O)c1[nH]c2c(c1C)C(=O)CC(c1ccco1)C2 (stereo unspecified)	H69AR growth 86K 26
CCCCCn1c(=NC(=O)c2ccco2)c(C(=O)OCC)cc2c(=O)n3ccccc3nc21	H69AR growth 86K 27
CC(/C=N/NC(=O)c1cc(-c2cccnc2)nc2c1c(C)nn2-c1ccccc1)=C\c1ccccc1	none (no result: HUVEC inhibit, H69AR growth 86K, Fibroblast inh)
CCOc1ccccc1NC(=O)CN(c1cc(C)cc(C)c1)S(=O)(=O)c1c(C)noc1C	none
Cc1cccc(N2CCN(C(=O)C(Cc3ccccc3)n3cccc3)CC2)c1C (stereo unspecified)	H69AR growth 86K 23
CC1CCN(S(=O)(=O)c2ccc(S(=O)(=O)NCc3ccccc3)cc2)CC1	H69AR growth 86K 38
COc1ccc(CCC(=O)N2CCN(S(=O)(=O)c3ccc4ccccc4c3)CC2)cc1	none
CSCC[C@H](NC(=O)C1CCN(S(=O)(=O)c2ccc(C)cc2)CC1)C(=O)NC1CCS(=O)(=O)C1 (stereo partly specified)	none (no result: HUVEC inhibit, H69AR growth 86K, Fibroblast inh)
CC1(C)Cc2c(C#N)c(SCc3ccccc3)nc(N3CCOCC3)c2CO1	none
O=C(NCc1ccccc1)c1noc2c1CCCC2	none
Cc1ccc(S(=O)(=O)N(CCCO)CC(O)CON=C2c3ccccc3-c3ccccc32)cc1 (stereo unspecified)	none (no result: HUVEC inhibit, H69AR growth 86K, Fibroblast inh)
N#Cc1cc2sc3nc4ccccc4n3c2cc1C#N	none
O=C(CN1CCCC(O)C1)N1c2ccccc2Sc2ccc(C(F)(F)F)cc21 (stereo unspecified)	none
CCOCCCn1c(=N)c(C(=O)NCc2ccc3c(c2)OCO3)cc2c(=O)n3cccc(C)c3nc21	HCT116 bCat-KO 2.8
C=CCn1c(SCC(=O)c2ccc(O)c(O)c2)nnc1-c1ccccc1OC	H69AR growth 86K 20
Cc1ccc(-c2[nH]c3ccccc3c2SCCNC(=O)c2ccc(S(=O)(=O)N3CCOCC3)cc2)cc1	HCT116 PTEN-null 0.8, HCT116 bCat-KO 0.8 (no result: HUVEC inhibit, H69AR growth 86K, Fibroblast inh)
CCOC(=O)N1CCC(c2cc(=O)n3[nH]c(C)c(-c4ccc(F)cc4)c3n2)CC1	HUVEC inhibit 6.4
CSc1ccc(C2C(C#N)=C(N)Oc3cc4c(cc32)OCO4)cc1 (stereo unspecified)	H69AR growth 86K 18
CCn1c(SCC(=O)c2ccc(O)c(O)c2)nnc1-c1ccccc1OC	H69AR growth 86K 36
Cc1cc[n+]2cc(-c3cccc([N+](=O)[O-])c3)c(-c3cccc([N+](=O)[O-])c3)cc2c1	none (no result: HUVEC inhibit, H69AR growth 86K, Fibroblast inh)
CN(CC(=O)Nc1nc2ccccc2s1)S(=O)(=O)c1ccc(Br)cc1	none
CC(C)N=c1scc(-c2ccco2)n1/N=C/c1ccc(O)c(O)c1	H69AR growth 86K 31, Fibroblast inh 48
COc1cccc(-c2nc(CS(=O)(=O)CC(=O)NCCC(C)C)c(C)o2)c1	none (no result: HUVEC inhibit, H69AR growth 86K, Fibroblast inh)
Cc1cc(C)nc(SCC(=O)N/N=C/c2cccc([N+](=O)[O-])c2)n1	none (no result: HUVEC inhibit, H69AR growth 86K, Fibroblast inh)
CN(C)c1ccc(C(=O)c2ccc(N(C)C)c3ccccc23)cc1	H69AR growth 86K 36, Fibroblast inh 44
O=C(CSc1nnc(-c2cccc(S(=O)(=O)N3CCCCC3)c2)o1)NCCC1=CCCCC1	none
Cc1ccccc1NC(=O)c1ccc2c(c1)OCCO2	HCT116 PTEN-null 1.9
COc1ccc(CCNC(=O)CSc2nnc(-c3ccc(F)cc3)c3ccccc23)cc1OC	none (no result: HUVEC inhibit, H69AR growth 86K, Fibroblast inh)
CC(C)C[C@@H]1NC(=O)[C@H](Cc2ccc(O)cc2)NC(=O)[C@H](CCC(N)=O)NC(=O)c2cc([N+](=O)[O-])cc(I)c2NCC[C@@H](C(N)=O)NC1=O	none (no result: HUVEC inhibit, H69AR growth 86K, Fibroblast inh)
CC(=O)c1c(C)[nH]c(C(=O)Nc2nc(-c3ccc(Cl)cc3)cs2)c1C	none (no result: HUVEC inhibit, H69AR growth 86K, Fibroblast inh)
Cc1cc(OCCOCCNC(C)C)cc(C)c1Cl	H69AR growth 86K 28, HCT116 bCat-KO 5.6
CC(NC(=O)c1ccc(F)cc1)c1ccccc1 (stereo unspecified)	none (no result: HUVEC inhibit, H69AR growth 86K, Fibroblast inh)
CC(C)(C)CC(C)(C)NC(=O)CSCC(=O)Nc1ccc2ccccc2c1	none
CCOc1cccc(-c2nc(C(N)=O)c3[nH]c(=O)n(-c4cccc(Cl)c4)c3n2)c1O	none (no result: HUVEC inhibit, H69AR growth 86K, Fibroblast inh)
CCN(CC)S(=O)(=O)c1ccc(C)c(NC(=O)COC(=O)c2ccc(C)c(S(=O)(=O)N3CCOCC3)c2)c1	none (no result: HUVEC inhibit, H69AR growth 86K, Fibroblast inh)
COc1cc(C2C(C#N)=C(N)Oc3cc(N)ccc32)cc(OC)c1OC (stereo unspecified)	H69AR growth 86K 29
CN(C)CCCN1c2ccccc2CCc2ccccc21	none
Cn1c(=O)c(C(=O)COC(=O)c2cc(-c3ccco3)nc3ccccc23)c(N)n(CC2CC2)c1=O	none (no result: HUVEC inhibit, H69AR growth 86K, Fibroblast inh)
Cn1cc([N+](=O)[O-])c(C(=O)Nc2nc(-c3ccc(Cl)cc3)cs2)n1	HCT116 PTEN-null 1.4, HCT116 bCat-KO 2.1 (no result: HUVEC inhibit, H69AR growth 86K, Fibroblast inh)
C=CCc1ccc(OCC(O)CN2CCC(Cc3ccccc3)CC2)c(OC)c1 (stereo unspecified)	HUVEC inhibit 14, H69AR growth 86K 21
